Source: the EternaBench riboswitch data

Test system: MS2 coat protein
Assay: apparent Kd, MS2 coat protein; higher = weaker binding; RNA-MaP array; FMN 200 µM where present
Procedure, shortened: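 Stalled E. coli RNA polymerase transcribed each design on Illumina sequencing-chip clusters. The clusters were titrated with SNAP-549-labelled MS2 coat protein, starting at 0.7 or 1.5 nM and doubling up to 3 µM, first without ligand and then with constant ligand, in 100 mM Tris-HCl pH 7.5, 80 mM KCl, 4 mM MgCl2, BSA, DTT, yeast tRNA and Tween-20. Green signal was normalised to red-channel RNA signal and to the control-cluster median Fmax. The apparent Kd is the median of filtered binding-curve fits made for each cluster.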

[1] = designed as: OFF switch for flavin mononucleotide, no ligand
[2] = ligand present: flavin mononucleotide, designed as: OFF switch for flavin mononucleotide
[3] = designed as: ON switch for flavin mononucleotide, no ligand
[4] = ligand present: flavin mononucleotide, designed as: ON switch for flavin mononucleotide

Row | Sequence | apparent Kd [1] [nM] | apparent Kd [2] [nM] | apparent Kd [3] [nM] | apparent Kd [4] [nM]
1 | UGGUACAUGAGGAUCACCCAUGUAAGAGCCCUCAUGCGAUGUAGAAGGUUAAUGCGAGUAGUGCUAAAGGAUAUACAUGAGUUU | 212 | 173 |  | 
2 | UGGUACAUGGGAGGAUAUCAUGUAGAGACAUGAGGAUCACCCAUGUCGAUGGAGACAUCGGAGAUUGAGAAGGCCCAUGUACCU |  |  | 152 | 23.1
3 | UGGUACAUGGGAGGAUAUCAUGUAGAUACAUGAGGAUCACCCAUGUCGAUGGAGACAUCGGAGAUUGAGAAGGCCCAUGUACCU |  |  | 778 | 32.9
4 | UGGUACAUGGGAGGAUAUCAUGUGGACACAUGAGGAUCACCCAUGUCGAUGGAGACAUCGGAGAUUGAGAAGGCCCAUGUACCU |  |  | 390 | 12.7
5 | UGGUACAUGGGAGGAUAUGGGAAGUUAACAUGAGGAUCACCCAUGUUUGCCGAAAGGCAAAAGAACUAGAAGGCCCAUGUACCU |  |  | 23.1 | 16.4
6 | UGGUACAUGGGAGGAUAUGGGUUGAUAACAUGAGGAUCACCCAUGUUAAAUAAGCCGAGAGGCUACUAGAAGGCCCAUGUACCU |  |  | 819 | 28.9
7 | UGGUACAUGGGAGGAUAUGGUGUAGACACAUGAGGAUCACCCAUGUCGAUGGAGACAUCGGAGAUCCAGAAGGCCCAUGUACCU |  |  | 503 | 24
8 | UGGUACCAGGGAGGAUAUGGGAAGAUACAUGAGGAUCACCCAUGUUUAAGAAUGCCGAGAGGCAACUAGAAGGCCCUAGUACCU |  |  | 338 | 19
9 | UGGUACUACGGAGGAUAUCAUGUAAAUACAUGAGGAUCACCCAUGUCGUACGAGAGUACGGAGAUUGAGAAGGCCGUAGUACCU |  |  | 25.6 | 15.6
10 | UGGUACUACGGAGGAUAUCAUGUAGAUACAUGAGGAUCACCCAUGUCGAUGGAGACAUCGGAGAUUGAGAAGGCCGUAGUACCU |  |  | 610 | 29.4
11 | UGGUACUAGCGAGGAUAUGGGAAGAUACAUGAGGAUCACCCAUGUUUAAGAAUGCCGAGAGGCAACUAGAAGGCCCUAGUACCU |  |  | 456 | 69.4
12 | UGGUACUAGGGAGGAUAUGGGAAGAUACAUGAGGAUCACCCAUGUUUAAGAAUGCCGAGAGGCAACUAGAAGGUCCUAGUACCU |  |  | 628 | 38.2
13 | UGGUACUAGGGAGGAUAUGGGAAGAUACAUGAGGAUCACCCAUGUUUAAGAAUGCCGAGAGUCAACUAGAAGGCCCUAGUACCU |  |  | 180 | 20.3
14 | UGGUACUAGGGAGGAUAUGGGAAGAUACAUGAGGAUCACCCAUGUUUAAGAAUGCCGAGAUGCAACUAGAAGGCCCUAGUACCU |  |  | 371 | 21.9
15 | UGGUACUAGGGAGGAUAUGGGAAGAUACAUGAGGAUCACCCAUGUUUAAGAUUGCCGAGAGGCAACUAGAAGGCCCUAGUACCU |  |  | 1120 | 130
16 | UGGUACUAGGGAGGAUAUGGUAAGAUACAUGAGGAUCACCCAUGUUUAAGAAUGCCGAGAGGCAACUAGAAGGCCCUAGUACCU |  |  | 6.47 | 5.04
17 | UGGUGAGUCAAGAAGGACAUGAGGAUCACCCAUGUAGGAUAUUGGCGUCACGGCUCCAAUACGUACAUGUGGGACGGUCAAAGG |  |  | 48.6 | 16.5
18 | UGGUGCUAGGGAGGAUAUGGGAAGAUACAUGAGGAUCACCCAUGUUUAAGAAUGCCGAGAGGCAACUAGAAGGCCCUAGUACCU |  |  | 457 | 20.9
19 | UGUAACCGAGGAUAUACAUGAGGAUCACCCAUGUAAUGUAGUAUAGUGUGUGUGAGGUGUAGAAGGUGGGAUGU | 93.4 | 97.2 |  | 
20 | UGUACUAUAAGGUUAAUUGUAUAUUGAGAAGGCAUUCACAUGAGGAUCACCCAUGUAACAUGGGAUGAGGAUAUCAUUUUGUAC |  |  | 232 | 32.6
21 | UGUAGUUACGUAGGAUAUCCACGGGCACCCGUAGGAGAAGGACGCUGGACAUGAGGAUCACCCAUGUAUAGAUGGGUGCCUUUC | 125 | 206 |  | 
22 | UGUAGUUCAGGAUAUGAUGUUUAAAACAUGAGGAUCACCCAUGUAGAUCCUGAAUUAACAUCAGAAGGGAAUAUUU | 17.9 | 46.2 |  | 
